Compound activity (PubChem)
Hits are enriched below; roughly 1.8% of the tested compounds scored in any of these assays.
KLK5 inh: kallikrein 5 (human) inhibition; 210,000 compounds, 0.59% hits; inhibition, % at 5 µM; recombinant hK5, fluorogenic AMC substrate cleavage;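 active means inhibition of 40% or more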;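 further: 0% = enzyme controls without compound and 100% = no-enzyme blanks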
Target sequence (Q9Y337 67-293 limits assumed): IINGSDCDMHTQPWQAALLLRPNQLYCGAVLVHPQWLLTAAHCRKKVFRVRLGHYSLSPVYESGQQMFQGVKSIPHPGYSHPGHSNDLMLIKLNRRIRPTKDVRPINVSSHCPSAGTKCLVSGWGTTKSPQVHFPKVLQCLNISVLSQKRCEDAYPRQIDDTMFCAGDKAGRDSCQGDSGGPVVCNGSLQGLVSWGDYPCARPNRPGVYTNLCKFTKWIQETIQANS
Platelet DG rel: modulates dense granule release in human platelets. human platelet-rich plasma, SFLLRN dense granule ATP release, luminescence. inhibition, %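 (compounds screened at 7.5 µM in platelet-rich plasma)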. 300,000 compounds, 0.22% hits. AID 1663;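 active means mean replicate score, as percent of positive control, at or above 50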
Wee1 degr inh: blocks degradation of human Wee1 kinase. reporter increase, % at 5 µM. 220,000 compounds, 1.2% hits. HeLa Luc-Wee1K328M stability, luciferase luminescence; 100% = proteasome inhibitor MG132 effect;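 active means activation above the mean of all tested compounds plus 3 SD, set per screening run, cut at about 8.8% in these data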;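 further: cells exposed to compound for 20 h before luminescence read; 0% = DMSO alone and 100% = MG132 at 30 µM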
FXIIa inh 1536: factor XIIa (human) inhibition; P00748; purified FXIIa, Boc-QGR-AMC fluorogenic substrate, 2 h; inhibition, % at 5 µM; 220,000 compounds, 0.3% hits; in the data active means inhibition above about 40%;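 further: 0% = enzyme with no compound and 100% = blank without enzyme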
FXIa inh 1536: factor XIa (human) inhibition | P03951 | purified FXIa, Boc-Glu-Ala-Arg-AMC fluorogenic substrate | inhibition, % at 5 µM | 220,000 compounds, 0.14% hits | AID 798;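 active means inhibition of at least 40%; inactive means inhibition below 40%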;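 further: fluorescence of freed AMC excited at 355 nm; 0% = enzyme without compound and 100% = no enzyme blank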
Thrombin inh: blocks human thrombin protease activity; alpha-thrombin, Boc-VPR-AMC fluorogenic substrate cleavage; 220,000 compounds, 0.26% hits; P00734; inhibition, % at 5 µM; AID 1046;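 active means inhibition at or above 40%; inactive means inhibition below 40%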;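 further: 0% = enzyme with no compound and 100% = wells without enzyme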
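Material: human alpha-thrombin protein; Also added: Boc-VPR-AMC substrate, 15 µM final; Timing: enzyme reaction carried out at room temperature; Signal: fluorescence, ex 355 nm, em 460 nm; Measure: % inhibition of thrombin; Controls: enzyme without compound as high, wells lacking enzyme as low.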
The depositor's hits bear a star; · = not tested or not shown.

SMILES | KLK5 inh | Platelet DG rel | Wee1 degr inh | FXIIa inh 1536 | FXIa inh 1536 | Thrombin inh
CCCC(=O)Nc1ccc(NC(=O)c2ccccc2)nc1 | -1 | 38 | 10* | 6 | -2 | -2
O=c1/c(=C/c2ccc(O)cc2)sc2n1CCCN=2 | 0 | · | 2 | 10 | 2 | -2
O=C(CSc1nnc(Cn2nnc(-c3ccccc3)n2)n1-c1ccccc1)Nc1ccccc1 | -17 | 1 | 4 | 1 | -20 | 1
Cc1ccc(NC(=O)C2SC(=Nc3ccccc3)C(C(=O)Nc3ccc(Cl)cc3)=C2N)cc1 (stereo not drawn) | 17 | · | -3 | 7 | 2 | 4
CN1C(=O)C(O)(c2sc(N)nc2-c2ccccc2)c2ccccc21 (stereo not drawn) | 56* | -9 | 1 | -3 | -2 | 13
Cn1c(SCC(=O)N2c3ccccc3CCc3ccccc32)nnc1-c1cc2ccccc2cc1O | 30 | -1 | -2 | 14 | 7 | 101*
CC(C)=CC(=O)NCCc1ccccc1 | -23 | 2 | 10.0* | 8 | 1 | -5
Cc1cccc(CCNS(=O)(=O)c2ccc3c(c2)NC(=O)CS3)c1 | · | 10 | · | · | · | ·
CCOCCCNC(=O)c1c(N)n(-c2ccc3c(c2)OCO3)c2nc3ccccc3nc12 | 0 | 4 | 9.4* | 2 | 1 | -5
CCCCn1c(SCN2C(=O)c3ccccc3C2=O)nc2cc(S(N)(=O)=O)ccc21 | -5 | 80* | -4 | 13 | 8 | -1
c1ccc(Cc2nnc(N3CCCCC3)c3ccccc23)cc1 | -7 | 1 | -1 | 5 | -3 | -12
CC1CC(=O)Nc2ccccc2N1C(=O)Nc1ccc(F)cc1 (stereo not drawn) | 55* | -4 | 0 | 11 | 27 | 10
COC(=O)c1ccccc1NC(=O)N1CCN(S(=O)(=O)c2ccc(Cl)cc2)CC1 | 102* | 0 | -2 | 7 | -8 | 20
C=CCOc1ccc(C2/C(=C(/O)c3ccc(OC)cc3)C(=O)C(=O)N2CCN2CCNCC2)cc1 (stereo not drawn) | · | 1 | · | · | · | ·
Cn1c(Sc2ccc(C(F)(F)F)cc2[N+](=O)[O-])nnc1-c1ccccc1 | 51* | -6 | 1 | 29 | 16 | 25
OC1(c2cccc(C(F)(F)F)c2)CCN(Cc2nnnn2Cc2ccccc2)CC1 | -4 | 12 | -1 | 5 | -2 | -3
O=C(CCC(=O)N1CCN(S(=O)(=O)c2ccc(Cl)cc2)CC1)Nc1ccc2ccccc2c1 | -18 | -14 | 10* | 6 | 8 | -8
Cc1ccc(S(=O)(=O)N2CCOCC2)cc1NC(=O)CNC1CCCC1 | -1 | 20 | -1 | 3 | 2 | -2
C#CCNc1cc(C)nc2ncnn12 | 39 | -4 | 0 | 15 | 7 | 104*
Cc1ccc2c(c1)N(C(=O)CCC(=O)NC1CCC(C)CC1)CCO2 (stereo not drawn) | · | -1 | · | · | · | ·
COCCCNC(=O)/C(=C\c1cccn1C)NC(=O)c1cccs1 | 16 | -1 | -2 | 15 | 15 | 50*
COC(=O)c1ccc(C)c(NC(=O)C(CCSC)NC(=O)c2cc(OC)c(OC)c(OC)c2)c1 (stereo not drawn) | · | 4 | · | · | · | ·
COC(=O)CCC(=O)Nc1nnc(C(F)(F)F)s1 | -2 | -6 | 1 | 14 | -1 | 1
O=c1/c(=C\c2ccc(F)cc2)sc2n1CCCN=2 | -2 | 1 | 9.3* | 4 | -4 | -4
Oc1ccc(/C=N/Nc2cccc(Cl)n2)c(O)c1 | · | 50* | · | · | · | ·
SMILES | KLK5 inh | Platelet DG rel | Wee1 degr inh | FXIIa inh 1536 | FXIa inh 1536 | Thrombin inh
COc1ccc(OC)c(/C=N/N(CCC#N)C2=NS(=O)(=O)c3ccccc32)c1 | · | -1 | · | · | · | ·
Oc1ccc(/C=N/Nc2ccc(C(F)(F)F)cn2)c(O)c1 | · | 11 | · | · | · | ·
Cn1c(=O)c2c(nc(OCc3ccc4c(c3)OCO4)n2Cc2ccccc2Cl)n(C)c1=O | -13 | 6 | 9.2* | 6 | -3 | -3
CCN1CCN(Cc2cccc(Oc3ccc(Cl)cc3)c2)CC1 | -25 | 7 | -2 | 10 | 20 | -10
Cc1ccc(-c2nn(-c3ccccc3)cc2/C=N/NS(=O)(=O)c2ccccc2)cc1 | -12 | -2 | 0 | 45* | 26 | 2
Cc1ccc(OCC(=O)NC(=S)Nc2ccc(Br)cn2)cc1 | 2 | 3 | 0 | 3 | 19 | -9
O=C1CCc2cc(NS(=O)(=O)c3ccc([N+](=O)[O-])cc3)cc3c2N1CCC3 | · | 32 | · | · | · | ·
CCOCCCNC(=O)c1cccs1 | 42* | -2 | 1 | 22 | 13 | 22
Cc1ccc2[nH]c3c(=O)n4c(nc3c2c1)SCC4 | -4 | -7 | 0 | 5 | 0 | -12
CC(C)CNC(=S)NC(=O)c1ccc(F)cc1 | -11 | 8 | 9.1* | 9 | 6 | -10
COc1cccc(CNC(=O)c2ccc(NC(=O)C3=CSCCO3)cc2)c1 | · | 3 | · | · | · | ·
CCCCNC(=O)Nc1nc2ccccc2s1 | -3 | -1 | 7 | 2 | -4 | -12
Cc1cc(=O)oc2c(C)c(OCC(=O)NCCCN3CCOCC3)ccc12 | · | 5 | · | · | · | ·
Clc1ccc(/C=N/NC2=Nc3cccc4cccc2c34)cc1 | -3 | -19 | -4 | 3 | 5 | -2
Cc1ccccc1NC(=O)Cc1nc(COC(=O)CCNS(=O)(=O)c2ccccc2)cs1 | · | 6 | · | · | · | ·
Cc1cc(C)c2c3c(sc2n1)C(c1cccc(F)c1)C(C#N)=C(N)O3 (stereo not drawn) | 14 | 0 | 0 | 10 | 4 | 60*
CC(=O)C1=C(c2cccc([N+](=O)[O-])c2)N(C(C)=O)n2c(C)nnc2S1 | 6 | -1 | 10.0* | 1 | -4 | 0
Cc1ccc(Cc2cnc(NC(=O)c3cccs3)s2)cc1 | 7 | 1 | 4 | 18 | -2 | -5
O=C1CC(O)(C(F)(F)F)Oc2c1ccc1ccccc21 (stereo not drawn) | 93* | -3 | -2 | 15 | 8 | 30
Cc1cc(C)cc(NC(=O)CSc2nc(=O)n3cc(C)ccc3n2)c1 | · | 16 | · | · | · | ·
O=c1[nH]c2ccc(NC(=S)Nc3ccc(F)cc3)cc2[nH]1 | -5 | -2 | 9.7* | 9 | 8 | 3
Oc1ccc(/C=N/NC(=S)N/N=C/c2ccc(O)cc2)cc1 | 13 | 115* | -2 | 10 | 2 | -1
O=C(COc1ccccc1)N=C1SC2CS(=O)(=O)CC2N1CCc1ccccc1 (stereo not drawn) | · | 2 | · | · | · | ·
Cn1c(Sc2ccc([N+](=O)[O-])cc2C(F)(F)F)nnc1-c1ccccc1 | 2 | -5 | 4 | -1 | -5 | -3
O=C(CN(Cc1cccs1)C(=O)CNS(=O)(=O)c1ccccc1)NCc1ccco1 | 89* | -5 | -2 | -2 | -12 | 5
Cc1ccc(S(=O)(=O)NCCC(=O)NNC(=O)c2ccccc2O)cc1C | · | -21 | · | · | · | ·
CCOC(=O)c1cn(Cc2ccccc2)nn1 | -5 | 8 | 2 | 50* | 36 | -6
CCOC(=O)C(C)Sc1nnc(Cc2cc(=O)[nH]c(=O)[nH]2)n1-c1ccc(Cl)cc1 (stereo not drawn) | -5 | -9 | 2 | 10 | 8 | -1
